Data on one compound can be found in PMC7658073 (Clinical Pharmacokinetics, 2020).

Data set [1] in a line: Phase I DDI study with ketoconazole. The data set is classed as in vivo, human. The gist of the method: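 Randomized, open-label, two-fold crossover in healthy men. Ketoconazole 200 mg BID orally for 3 days, given before and with a single oral 1.25 mg dose of test compound, fed, versus test compound alone.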
A short description of data set [2]: Phase I DDI study with aspirin. In kind it is in vivo, human. To be noted: with aspirin 500 mg vs vericiguat 15 mg SD alone, fasting.
A short description of data set [3]: Phase I DDI study with sacubitril/valsartan. The data set is classed as in vivo, human. The note with it: administered with sacubitril/valsartan.
The target in data set [4] is T1, OATP1B3 (Homo sapiens, UniProt Q9NPD5).
T1 sequence (Q9NPD5 1-702): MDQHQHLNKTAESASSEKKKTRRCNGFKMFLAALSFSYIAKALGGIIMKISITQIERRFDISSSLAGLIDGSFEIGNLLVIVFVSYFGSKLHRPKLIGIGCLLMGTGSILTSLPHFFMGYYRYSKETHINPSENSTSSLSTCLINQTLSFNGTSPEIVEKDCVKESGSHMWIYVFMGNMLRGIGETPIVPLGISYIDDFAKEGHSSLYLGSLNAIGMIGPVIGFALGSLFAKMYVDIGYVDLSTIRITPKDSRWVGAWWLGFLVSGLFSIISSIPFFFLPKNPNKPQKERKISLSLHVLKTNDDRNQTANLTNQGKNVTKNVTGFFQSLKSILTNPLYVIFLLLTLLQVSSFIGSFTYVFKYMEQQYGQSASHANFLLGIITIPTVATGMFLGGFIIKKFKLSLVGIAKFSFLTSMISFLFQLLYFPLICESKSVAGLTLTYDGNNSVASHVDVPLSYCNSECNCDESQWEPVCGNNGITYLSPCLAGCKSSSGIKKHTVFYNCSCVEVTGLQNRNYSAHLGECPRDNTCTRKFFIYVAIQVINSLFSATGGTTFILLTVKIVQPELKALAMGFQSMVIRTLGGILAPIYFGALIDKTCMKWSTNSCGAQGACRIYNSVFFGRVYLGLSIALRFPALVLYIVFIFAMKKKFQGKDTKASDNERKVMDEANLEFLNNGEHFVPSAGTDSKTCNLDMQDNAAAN
The data set can be described thus: Substrate properties towards OATP1B3. The data set is classed as in vitro ADME.

Data set [5] concerns the target P-glycoprotein (Homo sapiens, UniProt P08183). In words: Inhibitory potential towards P-gp. In kind it is in vitro ADME.
The target in data set [6] is T2, MATE1 (Homo sapiens, UniProt Q96FL8).
T2 sequence (Q96FL8 1-570): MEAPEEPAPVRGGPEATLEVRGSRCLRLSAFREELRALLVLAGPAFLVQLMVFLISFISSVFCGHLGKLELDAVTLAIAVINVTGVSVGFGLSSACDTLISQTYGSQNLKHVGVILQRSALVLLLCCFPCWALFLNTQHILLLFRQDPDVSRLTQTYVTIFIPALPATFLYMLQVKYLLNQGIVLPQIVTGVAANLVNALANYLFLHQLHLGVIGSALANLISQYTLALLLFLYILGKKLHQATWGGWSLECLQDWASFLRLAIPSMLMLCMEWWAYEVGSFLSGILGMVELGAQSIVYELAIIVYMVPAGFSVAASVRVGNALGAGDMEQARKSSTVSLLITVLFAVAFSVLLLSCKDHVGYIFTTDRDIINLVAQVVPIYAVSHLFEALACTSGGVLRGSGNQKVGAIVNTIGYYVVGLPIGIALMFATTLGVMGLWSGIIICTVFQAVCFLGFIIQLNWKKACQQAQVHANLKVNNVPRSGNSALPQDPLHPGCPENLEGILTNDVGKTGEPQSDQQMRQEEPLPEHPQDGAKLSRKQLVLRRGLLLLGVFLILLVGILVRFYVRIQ
In words: Inhibitory potency towards MATE1. In kind it is in vitro ADME.

Data set [7] concerns the target T3, OAT3 (Homo sapiens, UniProt Q8TCC7).
T3 sequence (Q8TCC7 1-542): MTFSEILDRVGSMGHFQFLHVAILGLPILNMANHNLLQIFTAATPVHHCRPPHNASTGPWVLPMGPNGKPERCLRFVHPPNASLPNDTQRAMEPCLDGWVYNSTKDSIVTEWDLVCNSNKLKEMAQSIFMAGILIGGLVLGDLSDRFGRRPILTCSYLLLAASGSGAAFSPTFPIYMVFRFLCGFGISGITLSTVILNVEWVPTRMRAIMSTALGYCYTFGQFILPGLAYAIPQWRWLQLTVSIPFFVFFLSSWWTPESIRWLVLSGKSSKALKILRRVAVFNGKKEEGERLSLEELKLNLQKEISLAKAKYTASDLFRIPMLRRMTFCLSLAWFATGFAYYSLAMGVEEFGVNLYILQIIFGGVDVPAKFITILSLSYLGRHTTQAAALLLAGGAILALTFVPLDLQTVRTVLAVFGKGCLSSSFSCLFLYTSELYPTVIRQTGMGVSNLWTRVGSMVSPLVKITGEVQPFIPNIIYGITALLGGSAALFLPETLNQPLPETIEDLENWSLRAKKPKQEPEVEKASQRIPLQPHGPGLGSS
In words: Inhibitory potency towards OAT3. The data set is classed as in vitro ADME.

The target of data set [8] is T1, OATP1B3. In words: Inhibitory potency towards OATP1B3. In kind it is in vitro ADME.
Data set [9] deals with CYP2B6. The data set can be described thus: CYP induction in cultured human hepatocytes: CYP2B6. The data set is classed as in vitro ADME. The note with it: three donors, up to 10,000 μg/L (23.5 µM).
For data set [10] the following is noted: multiple oral doses vericiguat 2.5 mg 2 h prior to sacubitril/valsartan; cited from earlier work.
For data set [11] the following is noted: ref data on file, cited from earlier work.
The conditions of data set [12]: cited from earlier work.
Data set [13] relates to major cytochrome P450 (CYP) isoforms. The note with it: human liver microsomes; cited from earlier work. (Liver microsomes are a subcellular fraction often used to study metabolism.)
The mark [14] stands for this setting: with ketoconazole 200 mg BID vs vericiguat 1.25 mg SD alone, fed.
The mark [15] stands for this setting: following a 10-mg dose once daily.

In general, IC50 refers to the concentration that inhibits the measured activity by half. Lower therefore signals greater potency in that assay. One may read the Cmax as the highest concentration seen after dosing.

Where two headings read alike, the source gives them in different places. A value given as a limit tells only on which side of the number the result lay.

Sequence of P-glycoprotein (P08183 whole entry): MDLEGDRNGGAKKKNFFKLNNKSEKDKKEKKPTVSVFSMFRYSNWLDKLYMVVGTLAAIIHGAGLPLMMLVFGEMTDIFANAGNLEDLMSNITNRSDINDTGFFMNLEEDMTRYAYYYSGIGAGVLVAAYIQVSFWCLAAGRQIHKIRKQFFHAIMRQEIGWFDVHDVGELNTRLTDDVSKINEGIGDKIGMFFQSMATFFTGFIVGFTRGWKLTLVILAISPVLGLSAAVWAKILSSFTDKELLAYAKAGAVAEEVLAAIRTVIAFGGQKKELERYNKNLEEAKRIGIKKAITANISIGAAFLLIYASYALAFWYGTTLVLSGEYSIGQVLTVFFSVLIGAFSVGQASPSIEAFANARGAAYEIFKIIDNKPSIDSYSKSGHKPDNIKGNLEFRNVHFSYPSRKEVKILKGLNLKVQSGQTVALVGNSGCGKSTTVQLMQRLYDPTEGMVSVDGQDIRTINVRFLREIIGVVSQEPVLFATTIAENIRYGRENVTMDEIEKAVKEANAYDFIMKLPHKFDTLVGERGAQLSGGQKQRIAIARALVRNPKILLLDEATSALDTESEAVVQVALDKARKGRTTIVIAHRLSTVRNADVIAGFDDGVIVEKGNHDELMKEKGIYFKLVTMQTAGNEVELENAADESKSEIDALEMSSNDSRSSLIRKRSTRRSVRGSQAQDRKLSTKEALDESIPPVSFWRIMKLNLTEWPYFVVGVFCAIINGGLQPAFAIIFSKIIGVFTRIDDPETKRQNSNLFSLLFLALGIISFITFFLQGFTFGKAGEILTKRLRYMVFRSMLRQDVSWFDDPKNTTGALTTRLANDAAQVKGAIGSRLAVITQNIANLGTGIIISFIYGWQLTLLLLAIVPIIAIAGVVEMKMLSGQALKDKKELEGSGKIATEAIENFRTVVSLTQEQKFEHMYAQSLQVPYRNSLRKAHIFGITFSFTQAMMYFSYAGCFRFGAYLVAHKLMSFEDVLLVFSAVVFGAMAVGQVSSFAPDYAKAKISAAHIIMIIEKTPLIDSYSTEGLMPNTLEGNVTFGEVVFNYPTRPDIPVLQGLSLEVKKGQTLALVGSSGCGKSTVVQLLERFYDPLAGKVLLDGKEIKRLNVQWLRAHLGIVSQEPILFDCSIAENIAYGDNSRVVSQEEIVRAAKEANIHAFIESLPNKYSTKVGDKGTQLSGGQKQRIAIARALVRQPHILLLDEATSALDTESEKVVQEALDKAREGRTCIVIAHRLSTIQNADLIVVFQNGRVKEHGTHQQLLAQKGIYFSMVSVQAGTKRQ

Consider `COC(=O)Nc1c(N)nc(-c2nn(Cc3ccccc3F)c3ncc(F)cc23)nc1N` [Vericiguat], for which, in data set [1] (co-administration with ketoconazole 200 mg twice daily), the “Increase in vericiguat exposure (AUC)” value worked out at 13%. The “AUC of vericiguat, point estimate of treatment ratio” value in data set [1] (setting [14]) is listed as 1.126; in data set [2] it was 0.949. Further, the “Cmax of vericiguat, point estimate of treatment ratio” value is 1.109 in data set [1] (setting [14]) and 0.933 in data set [2]. Also, in [3], the “Decrease in AUC0–24 of vericiguat” value is “about 7%”. Also, in data set [3], the “Decrease in Cmax of vericiguat” value is given as roughly 9%. Moreover, the “Substrate of OATP1B3” value in data set [4] is on record as “not a substrate”. Besides, the half-inhibitory concentration (IC50) was greater than 100 µM in data set [5], greater than 10 µM in [6], greater than 5 µM in data set [7] and roughly 30 µM in [8]. Moreover, in data set [9], the “Induction of CYP2B6” value is listed as “no significant induction”. The “Effect on seated blood pressure” value in [10] is listed as “no additional effect”. Moreover, in data set [11] (setting [15]), the “Projected unbound inlet Cmax” value is reported as 0.03 µM. Besides, the “Unbound Cmax” value in data set [11] (setting [15]) and in [11] (multiple-dose oral 10 mg once daily in patients with HFrEF) was “approximately 0.02 µM” throughout. Also, the Cmax in data set [11] (read-out: Total Cmax, following a 10-mg dose once daily) is roughly 800 nM. Moreover, the “Increase in AUC after administration with food compared to without” value in data set [12] (vericiguat alone) is “approximately 44%”. The “Increase in Cmax after administration with food compared to without” value in data set [12] (vericiguat alone) was roughly 41%. Besides, the “Geometric coefficient of variation in AUC” value is 19% in [12] (with food) and 41% in data set [12] (without food). Moreover, the Oral bioavailability in data set [12] (with food) is listed as 93%. The “Inhibitory effects on major cytochrome P450 (CYP) isoforms” value in data set [13] is “no inhibitory effects”.
